The values that follow come from ChEMBL document CHEMBL1772990, “Biomimetic syntheses and antiproliferative activities of racemic, natural (-), and unnnatural (+) glyceollin I” (2011).

The nature of assay [1]: Antiproliferative activity against estrogen receptor-deficient human NCI-ADR-RES cells incubated with 0.06 nM of estradiol and 0.07 nM of testosterone after 48 hrs by sulforhodamine B assay in presence of fetal bovine serum and NuSerum. Format: functional. In a few lines:
(§1)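 Sulforhodamine B growth assay with 48 h agent exposure at 37 °C in 5% CO2. Seeding densities were preset to give exponential growth with final OD below 2.0. Percent growth was taken from OD versus matched vehicle-only (0.25% DMSO) controls. GI50 came from a Hill equation fit, with values averaging eight sets of duplicate wells across a concentration range.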
In general terms: Sulforhodamine B stains cellular protein and so reports cell mass.

In assay [2] the test system is MCF7. The assay is described as follows: Antiproliferative activity against human MCF7 cells expressing estrogen receptor incubated with 0.003 nM of estradiol and 0.01 nM of testosterone after 48 hrs by sulforhodamine B assay in presence of 5% fetal bovine serum. The format is functional. The note with it: MCF7, 48 h. In outline:
(§2)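 Low-E2 condition: MCF7 and NCI-ADR-RES cells were precultured at least 4 days in RPMI with 5% FBS and no NuSerum, then seeded in it at 3500 and 6000 cpw. MCF12A cells were seeded at 1600 cpw in their maintenance medium (DMEM/F-12 with insulin, hydrocortisone, EGF, cholera toxin, 5% FBS). Agents were added in 5% FBS RPMI. After 48 h, growth was read by sulforhodamine B OD versus 0.25% DMSO controls, with GI50 from a Hill fit.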

Assay [3] is described as follows: Antiproliferative activity against estrogen receptor-deficient human NCI-ADR-RES cells incubated with 100 nM of estradiol and 0.07 nM of testosterone after 48 hrs by sulforhodamine B assay in presence of fetal bovine serum and NuSerum. Format: functional. In a few lines:
(§3)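 High-E2 condition: cells were seeded as for the intermediate-E2 tests. Agents were added in 5% FBS/5% NuSerum medium with E2 added to give 100 nM final during exposure. After 48 h at 37 °C in 5% CO2, sulforhodamine B staining gave percent of matched 0.25% DMSO vehicle-control growth. GI50 came from a Hill equation fit, averaging eight sets of duplicate wells.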

The test system of another assay is DU-145. The assay is described as follows: Antiproliferative activity against androgen receptor-deficient human DU145 cells incubated with 0.6 nM of estradiol and 0.7 nM of testosterone after 48 hrs by sulforhodamine B assay. The format is functional. The note with it: DU-145, 48 h. In a few lines:
as §1

Assay [4] can be described thus: Antiproliferative activity against estrogen receptor-deficient human NCI-ADR-RES cells incubated with 0.003 nM of estradiol and 0.01 nM of testosterone after 48 hrs by sulforhodamine B assay in presence of 5% fetal bovine serum. The format is functional. In outline: as §2
The next assay deals with LNCaP. In words: Antiproliferative activity against human LNCAP cells expressing androgen receptor incubated with 0.6 nM of estradiol and 0.7 nM of testosterone after 48 hrs by sulforhodamine B assay. Format: functional. In outline:
as §1

Assay [5] has as its system MCF7. The assay is described as follows: Antiproliferative activity against human MCF7 cells expressing estrogen receptor incubated with 0.06 nM of estradiol and 0.07 nM of testosterone after 48 hrs by sulforhodamine B assay in presence of fetal bovine serum and NuSerum. Format: functional. The note with it: MCF7, 48 h. In a few lines: as §1
The test system of assay [6] is MCF7. In words: Antiproliferative activity against human MCF7 cells expressing estrogen receptor incubated with 100 nM of estradiol and 0.07 nM of testosterone after 48 hrs by sulforhodamine B assay in presence of fetal bovine serum and NuSerum. The note with it: MCF7, 48 h. Format: functional. In a few lines: as §3
Assay [7] deals with MCF-12A. In words: Antiproliferative activity against estrogen receptor-deficient human MCF12A cells incubated with 0.003 nM of estradiol and 0.01 nM of testosterone after 48 hrs by sulforhodamine B assay in presence of 5% fetal bovine serum. The format is functional. In outline:
as §2

Assay [8] relates to MCF-12A. In words: Antiproliferative activity against estrogen receptor-deficient human MCF12A cells incubated with 100 nM of estradiol and […] of testosterone after 48 hrs by sulforhodamine B assay in presence of fetal bovine serum and NuSerum.
The subject of assay [9] is MCF-12A. The assay is described as follows: Antiproliferative activity against estrogen receptor-deficient human MCF12A cells incubated with 0.06 nM of estradiol and 0.07 nM of testosterone after 48 hrs by sulforhodamine B assay in presence of fetal bovine serum and NuSerum. The format is functional. In outline:
as §1

For a further assay, the system named is PC-3. The assay is described as follows: Antiproliferative activity against androgen receptor-deficient human PC3 cells incubated with 0.6 nM of estradiol and 0.7 nM of testosterone after 48 hrs by sulforhodamine B assay. Format: functional. The note with it: PC-3, 48 h. In outline:
as §1

Each structure is given as a SMILES string.

As a reminder, the GI50 is the concentration at which growth is held to half of that of the control.

`CC1(C)C=Cc2c(ccc3c2OC[C@]2(O)c4ccc(O)cc4O[C@H]32)O1`: the GI50 in assay [1] is 44.7 µM; in the assay with MCF7 [2], 22.9 µM; in assay [3] it was 30.2 µM; with DU-145 it was 57.5 µM; in assay [4], 42.7 µM; in the assay with LNCaP, 27.5 µM. Further, the GI50 is 24 µM with MCF7 [5]; 21.4 µM in the assay on MCF7 [6]; 38 µM in the assay with MCF-12A [7]; 46.8 µM with MCF-12A [8]; 38.9 µM with MCF-12A [9]; 47.9 µM in the assay with PC-3.

With `CCC(=C(c1ccc(O)cc1)c1ccc(OCCN(C)C)cc1)c1ccccc1`, the GI50 in assay [1] is 6.17 µM; with MCF7 [2], 1.41 µM; in assay [3], 7.76 µM; in the assay on DU-145, 10.7 µM; in assay [4], 4.47 µM; with LNCaP it was 8.32 µM. Besides, the GI50 with MCF7 [5] is 1.91 µM; in the assay with MCF7 [6] it was 3.47 µM; in the assay on MCF-12A [7], 3.31 µM; in the assay on MCF-12A [8], 3.24 µM; in the assay on MCF-12A [9] it was 3.89 µM; in the assay with PC-3, 7.59 µM.

As to `CC1(C)C=Cc2c(ccc3c2OCC2(O)c4ccc(O)cc4OC32)O1` (racemic), the GI50 was 37.2 µM in assay [1]; 17.4 µM in the assay with MCF7 [2]; 45.7 µM in [3]; 29.5 µM in the assay with DU-145; 41.7 µM in [4]; 12.9 µM with LNCaP. Moreover, the GI50 in the assay on MCF7 [5] is 20 µM; in the assay with MCF7 [6], 18.2 µM; in the assay with MCF-12A [7] it was 47.9 µM; in the assay with MCF-12A [8], 51.3 µM; in the assay on MCF-12A [9], 45.7 µM; in the assay on PC-3, 32.4 µM.

For `C[C@]12CC[C@@H]3c4ccc(O)cc4C[C@@H](CCCCCCCCC[S+]([O-])CCCC(F)(F)C(F)(F)F)[C@H]3[C@@H]1CC[C@@H]2O` (some centres undefined) [FULVESTRANT], the GI50 in assay [1] was > 100 µM; with MCF7 [2] it was < 0.01 µM; in assay [3] it was > 100 µM; in the assay with DU-145 it was > 100 µM; in assay [4], > 100 µM; with LNCaP it was 398 µM. The GI50 was 158 µM in the assay with MCF7 [5]; 794 µM with MCF7 [6]; > 100 µM in the assay with MCF-12A [7]; > 100 µM with MCF-12A [8]; > 100 µM in the assay with MCF-12A [9]; > 100 µM with PC-3.

Consider `O=c1c(-c2ccc(O)cc2)coc2cc(O)cc(O)c12` [GENISTEIN], for which the GI50 in [1] was 17 µM; with MCF7 [2], 61.7 µM; in assay [3], 26.9 µM; in the assay on DU-145 it was 50.1 µM; in assay [4], 32.4 µM; with LNCaP it was 38.9 µM. The GI50 in the assay with MCF7 [5] is 45.7 µM; in the assay on MCF7 [6] it was 52.5 µM; in the assay with MCF-12A [7] it was 32.4 µM; in the assay on MCF-12A [8], 30.2 µM; in the assay with MCF-12A [9], 21.9 µM; in the assay on PC-3 it was 42.7 µM.

As to `CC1(C)C=Cc2c(ccc3c2OC[C@@]2(O)c4ccc(O)cc4O[C@@H]32)O1` [GLYCEOLLIN I], the GI50 in assay [1] is 30.2 µM; in the assay with MCF7 [2], 13.2 µM; in assay [3] it was 29.5 µM; in the assay on DU-145, 36.3 µM; in assay [4] it was 24.5 µM; in the assay with LNCaP, 11.5 µM. For the same compound, the GI50 in the assay with MCF7 [5] is 13.8 µM; with MCF7 [6], 15.1 µM; with MCF-12A [7], 33.1 µM; in the assay with MCF-12A [8], 38 µM; in the assay with MCF-12A [9], 27.5 µM; with PC-3, 30.9 µM.

Take `CC/C(=C(\c1ccccc1)c1ccc(OCCN(C)C)cc1)c1ccccc1` [TAMOXIFEN]: the GI50 in [1] is 9.55 µM; in the assay with MCF7 [2] it was 2.29 µM; in assay [3], 11.5 µM; in the assay on DU-145, 13.8 µM; in assay [4], 5.75 µM; in the assay on LNCaP, 10 µM. Besides, the GI50 was 2.95 µM with MCF7 [5]; 5.62 µM with MCF7 [6]; 5.75 µM with MCF-12A [7]; 5.75 µM in the assay with MCF-12A [8]; 6.92 µM with MCF-12A [9]; 11 µM with PC-3.
